Data published in ChEMBL document CHEMBL1933058, “5-(2-amino-pyrimidin-4-yl)-1H-pyrrole and 2-(2-amino-pyrimidin-4-yl)-1,5,6,7-tetrahydro-pyrrolo[3,2-c]pyridin-4-one derivatives as new classes of selective and orally available Polo-like kinase 1 inhibitors” (Bioorg Med Chem Lett, 2012).
≈ marks a conversion by molar mass, not a printed value. Calls of active or inactive are those of the source. No cut-off for these calls is given here.

Tests used:
[1] = target: Tyrosine-protein kinase JAK2 (Homo sapiens, UniProt O60674); assay: Inhibition of JAK2
Tyrosine-protein kinase JAK2, sequence (O60674 whole entry): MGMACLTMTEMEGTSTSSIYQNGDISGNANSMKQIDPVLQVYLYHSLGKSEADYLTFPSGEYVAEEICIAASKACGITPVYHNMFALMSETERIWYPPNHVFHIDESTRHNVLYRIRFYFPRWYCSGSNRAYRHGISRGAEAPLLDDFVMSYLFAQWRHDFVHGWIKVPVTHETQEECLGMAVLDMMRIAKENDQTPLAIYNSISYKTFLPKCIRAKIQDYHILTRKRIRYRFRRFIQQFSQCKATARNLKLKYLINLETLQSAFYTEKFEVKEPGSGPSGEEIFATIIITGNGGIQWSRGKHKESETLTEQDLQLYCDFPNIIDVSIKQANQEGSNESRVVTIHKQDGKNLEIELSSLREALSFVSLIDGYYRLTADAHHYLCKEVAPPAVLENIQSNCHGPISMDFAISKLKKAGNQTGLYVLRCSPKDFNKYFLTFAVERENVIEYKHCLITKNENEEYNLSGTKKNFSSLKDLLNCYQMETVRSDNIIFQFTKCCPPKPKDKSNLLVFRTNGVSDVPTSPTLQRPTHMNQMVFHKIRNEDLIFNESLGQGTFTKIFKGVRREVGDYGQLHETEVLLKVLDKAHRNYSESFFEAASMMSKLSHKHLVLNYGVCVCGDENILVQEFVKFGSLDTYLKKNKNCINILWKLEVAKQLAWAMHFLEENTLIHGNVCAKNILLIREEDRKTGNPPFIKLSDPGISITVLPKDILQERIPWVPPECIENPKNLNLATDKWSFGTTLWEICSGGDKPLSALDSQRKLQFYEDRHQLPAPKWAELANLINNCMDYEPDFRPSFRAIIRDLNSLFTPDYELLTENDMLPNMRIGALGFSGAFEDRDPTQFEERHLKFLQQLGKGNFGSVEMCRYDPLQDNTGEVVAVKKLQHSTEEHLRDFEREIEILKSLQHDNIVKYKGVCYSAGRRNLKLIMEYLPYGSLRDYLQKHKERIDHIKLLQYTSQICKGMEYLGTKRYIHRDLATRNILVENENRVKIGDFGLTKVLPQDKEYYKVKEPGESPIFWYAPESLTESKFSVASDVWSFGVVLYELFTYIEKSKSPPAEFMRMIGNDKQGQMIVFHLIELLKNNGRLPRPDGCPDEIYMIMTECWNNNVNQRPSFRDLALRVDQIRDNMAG

[2] = Half life in Nu/Nu Balb Harlan mouse at 10 mg/kg, iv; assay type: ADME, organism-based; parameters: dose 10 mg/kg, route intravenous; conditions: in vivo
Outline: (§1)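 Male Balb Nu/Nu mice (Harlan) received a single 10 mg/kg intravenous dose, n = 3 animals per study. Vehicle was either trifluoroacetate salt in dextrose or free base in 50% PEG 400/glucosate, depending on compound. Parameters were reported as mean ± standard deviation.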

[3] = Clearance in Nu/Nu Balb Harlan mouse at 10 mg/kg, iv; assay type: ADME, organism-based; parameters: dose 10 mg/kg, route intravenous; conditions: in vivo; outline: as §1
[4] = target: Fibroblast growth factor receptor 1 (Homo sapiens, UniProt P11362); assay: Inhibition of FGFR1
A2780 [5] = assay: Antiproliferative activity against human A2780 cells; assay type: functional, cell-based
[6] = target: cAMP-dependent protein kinase catalytic subunit alpha (Homo sapiens, UniProt P17612); assay: Inhibition of PKAalpha
[7] = target: Tyrosine-protein kinase Lck (Homo sapiens, UniProt P06239); assay: Inhibition of LCK
A2780 [8] = assay: Cell cycle arrest in human A2780 cells assessed as reduction of phospho Ser46 TCTP level at 0.05 to 5 uM after 1 hr by Western blotting analysis; assay type: functional, cell-based
Outline: (§2)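 A2780 cells got 1 h exposure at 0.05, 0.5 and 5 µM, with nocodazole-treated cells as comparator. Western blot was used to probe the PLK1 substrate marker pSer46 TCTP and the mitotic marker pSer10 histone H3.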

[9] = Volume of distribution at steady state in Nu/Nu Balb Harlan mouse at 10 mg/kg, iv; assay type: ADME, organism-based; parameters: dose 10 mg/kg, route intravenous; conditions: in vivo, read-out: Vdss
Aurora kinase A = target: T1, Aurora kinase A (Homo sapiens, UniProt O14965); assay: Inhibition of Aurora-A
T1 sequence (O14965 whole entry): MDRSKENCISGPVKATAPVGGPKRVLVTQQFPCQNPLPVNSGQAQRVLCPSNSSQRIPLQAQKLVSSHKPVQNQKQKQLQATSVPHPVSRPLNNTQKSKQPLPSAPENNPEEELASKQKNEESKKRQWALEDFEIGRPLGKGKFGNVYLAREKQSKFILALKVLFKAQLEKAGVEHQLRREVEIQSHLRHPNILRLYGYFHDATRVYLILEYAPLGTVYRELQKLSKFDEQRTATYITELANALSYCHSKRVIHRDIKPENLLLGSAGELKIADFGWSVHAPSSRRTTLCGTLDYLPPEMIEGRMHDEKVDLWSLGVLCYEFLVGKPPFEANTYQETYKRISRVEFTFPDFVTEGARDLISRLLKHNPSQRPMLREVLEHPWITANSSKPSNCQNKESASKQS

[10] = target: Cyclin-dependent kinase 2/cyclin E1 (Homo sapiens, UniProt P24941); assay: Inhibition of CDK2/cyclin E; assay type: protein-complex assay
[11] = target: Protein kinase C beta type (Homo sapiens, UniProt P05771); assay: Inhibition of PKCbeta
[12] = target: Glycogen synthase kinase-3 beta (Homo sapiens, UniProt P49841); assay: Inhibition of GSK3-beta
[13] = target: Protein-tyrosine kinase 6 (Homo sapiens, UniProt Q13882); assay: Inhibition of BRK
Protein-tyrosine kinase 6, sequence (Q13882 whole entry): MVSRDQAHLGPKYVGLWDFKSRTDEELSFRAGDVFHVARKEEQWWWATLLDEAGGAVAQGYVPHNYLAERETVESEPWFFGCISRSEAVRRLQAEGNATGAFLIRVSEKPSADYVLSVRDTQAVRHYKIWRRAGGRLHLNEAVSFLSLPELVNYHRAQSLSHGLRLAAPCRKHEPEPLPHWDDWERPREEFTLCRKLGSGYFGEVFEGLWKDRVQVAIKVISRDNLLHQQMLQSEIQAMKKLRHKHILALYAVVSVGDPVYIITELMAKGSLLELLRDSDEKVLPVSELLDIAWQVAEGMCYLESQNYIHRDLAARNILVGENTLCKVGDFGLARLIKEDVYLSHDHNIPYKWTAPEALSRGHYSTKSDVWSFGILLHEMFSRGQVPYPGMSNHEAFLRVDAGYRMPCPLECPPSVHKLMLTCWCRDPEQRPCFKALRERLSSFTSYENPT

Caco-2 = assay: Apparent permeability across human Caco2 cells; assay type: ADME, cell-based
MOLM-13 = assay: Antiproliferative activity against human MOLM13 cells; assay type: functional, cell-based
A2780 [14] = assay: Induction of apoptosis in human A2780 cells assessed as caspase3 activation at 5 uM after 24 hrs by Western blotting analysis; assay type: functional, cell-based
Outline: (§3)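 A2780 cells were treated for 24 h at 0.05, 0.5 and 5 µM, with nocodazole as positive control. Lysates were immunoblotted for pSer10 histone H3, pThr199 nucleophosmin, cyclin B1, cyclin A, PARP cleavage and caspase 3 activation.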

[15] = target: Cyclin-dependent kinase 1/cyclin B1 (Homo sapiens, UniProt P06493); assay: Inhibition of CDK1/cyclin B; assay type: protein-complex assay
Cyclin-dependent kinase 1/cyclin B1, sequence (P06493 whole entry): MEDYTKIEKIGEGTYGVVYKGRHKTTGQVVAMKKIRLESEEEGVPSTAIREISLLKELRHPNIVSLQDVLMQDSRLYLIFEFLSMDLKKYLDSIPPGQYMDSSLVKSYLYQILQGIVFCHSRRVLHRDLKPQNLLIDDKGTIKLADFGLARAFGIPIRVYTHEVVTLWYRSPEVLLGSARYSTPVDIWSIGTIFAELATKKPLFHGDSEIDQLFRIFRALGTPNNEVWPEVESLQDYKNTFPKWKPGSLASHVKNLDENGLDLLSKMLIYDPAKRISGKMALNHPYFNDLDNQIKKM
Cyclin-dependent kinase 1/cyclin B1, sequence (P14635 whole entry, further chain): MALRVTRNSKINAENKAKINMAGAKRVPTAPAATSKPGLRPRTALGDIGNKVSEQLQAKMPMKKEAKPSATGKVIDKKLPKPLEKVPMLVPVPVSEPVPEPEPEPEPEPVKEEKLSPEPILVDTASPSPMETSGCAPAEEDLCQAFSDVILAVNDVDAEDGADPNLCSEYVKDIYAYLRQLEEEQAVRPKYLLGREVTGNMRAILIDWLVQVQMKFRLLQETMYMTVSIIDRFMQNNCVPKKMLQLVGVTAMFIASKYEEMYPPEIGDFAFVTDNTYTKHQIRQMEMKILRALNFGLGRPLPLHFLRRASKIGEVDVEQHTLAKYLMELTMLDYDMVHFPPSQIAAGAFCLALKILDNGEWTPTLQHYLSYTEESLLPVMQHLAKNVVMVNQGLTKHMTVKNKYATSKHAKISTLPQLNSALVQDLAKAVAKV

[16] = Oral bioavailability in Nu/Nu Balb Harlan mouse at 10 mg/kg; assay type: ADME, organism-based; conditions: in vivo
[17] = target: Serine/threonine-protein kinase Chk1 (Homo sapiens, UniProt O14757); assay: Inhibition of CHK1
Serine/threonine-protein kinase Chk1, sequence (O14757 whole entry): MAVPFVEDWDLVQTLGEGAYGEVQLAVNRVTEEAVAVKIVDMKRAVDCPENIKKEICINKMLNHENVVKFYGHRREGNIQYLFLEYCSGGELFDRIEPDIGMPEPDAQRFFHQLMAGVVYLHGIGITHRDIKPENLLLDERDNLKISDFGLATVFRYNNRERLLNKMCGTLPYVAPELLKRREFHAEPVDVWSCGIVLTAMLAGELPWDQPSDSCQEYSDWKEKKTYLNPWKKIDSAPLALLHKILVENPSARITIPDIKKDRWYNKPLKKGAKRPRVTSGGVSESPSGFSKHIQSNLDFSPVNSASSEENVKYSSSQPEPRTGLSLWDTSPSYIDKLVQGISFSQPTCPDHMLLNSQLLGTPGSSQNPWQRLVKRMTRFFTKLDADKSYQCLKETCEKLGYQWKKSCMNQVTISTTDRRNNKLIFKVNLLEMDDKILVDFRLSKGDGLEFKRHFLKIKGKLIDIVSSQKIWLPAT

Insulin receptor = Insulin receptor (Homo sapiens, UniProt P06213); assay: Inhibition of IR
A2780 [18] = assay: Induction of apoptosis in human A2780 cells assessed as PARP cleavage at 5 uM after 24 hrs by Western blotting analysis; assay type: functional, cell-based; outline: as §3
[19] = target: Tyrosine-protein kinase ABL1 (Homo sapiens, UniProt P00519); assay: Inhibition of c-ABL
Tyrosine-protein kinase ABL1, sequence (P00519 whole entry): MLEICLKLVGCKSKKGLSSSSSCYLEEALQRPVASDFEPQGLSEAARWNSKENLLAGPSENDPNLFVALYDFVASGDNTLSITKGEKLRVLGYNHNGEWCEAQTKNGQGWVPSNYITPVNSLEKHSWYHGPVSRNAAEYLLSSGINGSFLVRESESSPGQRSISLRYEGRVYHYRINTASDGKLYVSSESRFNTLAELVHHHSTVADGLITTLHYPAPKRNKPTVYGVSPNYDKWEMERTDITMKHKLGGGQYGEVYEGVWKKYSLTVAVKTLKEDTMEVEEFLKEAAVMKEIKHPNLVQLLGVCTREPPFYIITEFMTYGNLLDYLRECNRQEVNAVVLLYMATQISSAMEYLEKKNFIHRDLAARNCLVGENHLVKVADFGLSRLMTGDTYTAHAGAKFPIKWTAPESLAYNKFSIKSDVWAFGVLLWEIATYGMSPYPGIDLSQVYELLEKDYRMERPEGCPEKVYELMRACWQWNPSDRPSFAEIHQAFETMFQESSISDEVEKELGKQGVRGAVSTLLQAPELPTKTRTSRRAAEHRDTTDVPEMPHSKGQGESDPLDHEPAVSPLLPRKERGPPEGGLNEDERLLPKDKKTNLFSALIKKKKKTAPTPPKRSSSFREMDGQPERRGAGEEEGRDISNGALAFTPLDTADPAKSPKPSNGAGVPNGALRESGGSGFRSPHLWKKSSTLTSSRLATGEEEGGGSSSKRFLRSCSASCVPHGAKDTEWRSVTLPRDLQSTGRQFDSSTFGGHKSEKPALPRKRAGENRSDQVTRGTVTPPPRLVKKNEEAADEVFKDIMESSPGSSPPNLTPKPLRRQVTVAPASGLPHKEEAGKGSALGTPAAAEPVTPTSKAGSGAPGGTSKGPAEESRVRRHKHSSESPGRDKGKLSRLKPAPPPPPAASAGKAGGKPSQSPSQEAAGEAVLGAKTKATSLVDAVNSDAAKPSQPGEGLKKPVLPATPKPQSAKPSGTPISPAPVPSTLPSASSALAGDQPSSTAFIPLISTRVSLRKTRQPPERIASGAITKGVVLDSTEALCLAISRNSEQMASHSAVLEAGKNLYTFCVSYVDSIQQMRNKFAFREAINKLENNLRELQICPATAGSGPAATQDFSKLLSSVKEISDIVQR

[20] = target: Cyclin-dependent kinase 5 activator 1 (Homo sapiens, UniProt Q15078); assay: Inhibition of CDK5/P25
[21] = Solubility of the compound at pH 7; assay type: physicochemical; conditions: buffer
[22] = target: Cyclin-dependent kinase 4/cyclin D1 (Homo sapiens, UniProt P11802); assay: Inhibition of CDK4/cyclin D1; assay type: protein-complex assay
Cyclin-dependent kinase 4/cyclin D1, sequence (P11802 whole entry): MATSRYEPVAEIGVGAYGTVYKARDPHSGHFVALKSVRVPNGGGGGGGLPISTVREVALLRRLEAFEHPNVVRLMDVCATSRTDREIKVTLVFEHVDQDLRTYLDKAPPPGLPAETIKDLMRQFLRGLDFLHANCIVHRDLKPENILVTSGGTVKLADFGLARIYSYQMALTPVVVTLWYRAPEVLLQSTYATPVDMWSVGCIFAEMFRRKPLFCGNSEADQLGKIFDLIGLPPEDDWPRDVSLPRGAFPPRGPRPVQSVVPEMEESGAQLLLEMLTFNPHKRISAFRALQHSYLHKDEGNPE
Cyclin-dependent kinase 4/cyclin D1, sequence (P24385 whole entry, further chain): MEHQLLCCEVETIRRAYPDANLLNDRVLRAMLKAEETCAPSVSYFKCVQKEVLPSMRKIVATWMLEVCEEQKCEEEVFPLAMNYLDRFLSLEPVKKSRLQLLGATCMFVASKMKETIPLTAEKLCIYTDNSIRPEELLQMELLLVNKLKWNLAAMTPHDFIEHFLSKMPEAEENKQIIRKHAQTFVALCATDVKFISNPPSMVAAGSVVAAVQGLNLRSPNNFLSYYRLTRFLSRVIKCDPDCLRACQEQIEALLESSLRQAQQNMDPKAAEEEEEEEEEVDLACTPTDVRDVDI

A2780 [23] = assay: Cell cycle arrest in human A2780 cells assessed as increase of phospho Ser10 histone H3 level after 24 hrs by Western blotting analysis; assay type: functional, cell-based; outline: as §3
[24] = target: Cyclin-dependent kinase 2/cyclin A (Homo sapiens, UniProt P24941); assay: Inhibition of CDK2/cyclin A; assay type: protein-complex assay
MDA-MB-468 = assay: Antiproliferative activity against human MDA-MB-468 cells; assay type: functional, cell-based
[25] = Cmax in Nu/Nu Balb Harlan mouse at 10 mg/kg, po; assay type: ADME, organism-based; parameters: dose 10 mg/kg, route oral; conditions: in vivo
[26] = target: Epidermal growth factor receptor (Homo sapiens, UniProt P04626+P00533+Q15303+P21860); assay: Inhibition of EGFR1; assay type: protein assay
[27] = target: Vascular endothelial growth factor receptor 3 (Homo sapiens, UniProt P35916); assay: Inhibition of VEGFR3
[28] = AUC (0 to infinity) in Nu/Nu Balb Harlan mouse at 10 mg/kg, po; assay type: ADME, organism-based; parameters: time infinity, dose 10 mg/kg, route oral; conditions: plasma
K562 = assay: Antiproliferative activity against human K562 cells; assay type: functional, cell-based
[29] = target: Serine/threonine-protein kinase Nek6 (Homo sapiens, UniProt Q9HC98); assay: Inhibition of NEK6
Serine/threonine-protein kinase Nek6, sequence (Q9HC98 whole entry): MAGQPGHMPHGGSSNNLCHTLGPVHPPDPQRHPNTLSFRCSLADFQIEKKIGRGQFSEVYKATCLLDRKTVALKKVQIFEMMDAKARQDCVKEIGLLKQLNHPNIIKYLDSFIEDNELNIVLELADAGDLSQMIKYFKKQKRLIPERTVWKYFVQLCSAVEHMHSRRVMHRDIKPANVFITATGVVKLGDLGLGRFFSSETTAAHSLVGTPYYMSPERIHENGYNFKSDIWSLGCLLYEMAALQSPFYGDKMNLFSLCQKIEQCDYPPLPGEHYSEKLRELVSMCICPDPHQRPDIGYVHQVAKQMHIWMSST

[30] = Inhibition of SULU1
[31] = target: Serine/threonine-protein kinase PLK2 (Homo sapiens, UniProt Q9NYY3); assay: Inhibition of PLK2
[32] = target: MAP kinase-activated protein kinase 2 (Homo sapiens, UniProt P49137); assay: Inhibition of MAP-KAPK2
A2780 [33] = assay: Cell cycle arrest in human A2780 cells assessed as increase of phospho Ser10 histone H3 level at 0.05 to 5 uM after 1 hr by Western blotting analysis; assay type: functional, cell-based; outline: as §2
[34] = target: RAC-alpha serine/threonine-protein kinase (Homo sapiens, UniProt P31749); assay: Inhibition of AKT1
[35] = AUC (0 to infinity) in Nu/Nu Balb Harlan mouse at 10 mg/kg, iv; assay type: ADME, organism-based; parameters: time infinity, dose 10 mg/kg, route intravenous; conditions: plasma; outline: as §1
[36] = Antiproliferative activity against human SUP-M2 cells; assay type: functional, cell-based
[37] = target: Hepatocyte growth factor receptor (Homo sapiens, UniProt P08581); assay: Inhibition of MET
[38] = target: High affinity nerve growth factor receptor (Homo sapiens, UniProt P04629); assay: Inhibition of TRKA
[39] = Inhibition of CK2
[40] = Inhibition of PDGFR

Compound: CN1CCN(c2ccc(OC(F)(F)F)c(Nc3nccc(-c4cc5c(n4C)CCNC5=O)n3)c2)CC1
- IC50 [1]: > 10 µM
- half-life [2]: 31.2 min
- clearance [3]: 66.4 mL/min/kg
- IC50 [4]: > 10 µM
- IC50 (A2780 [5]): 0.037 µM
- IC50 [6]: > 10 µM
- IC50 [7]: > 10 µM
- Activity (A2780 [8]): Active
- Vd [9]: 2.49 L/kg
- IC50 (Aurora kinase A): > 10 µM
- IC50 [10]: > 10 µM
- IC50 [11]: > 10 µM
- IC50 [12]: > 10 µM
- IC50 [13]: > 10 µM
- Papp (Caco-2): permeable
- IC50 (MOLM-13): 0.021 µM
- Activity (A2780 [14]): Active
- IC50 [15]: > 10 µM
- bioavailability [16]: 52%
- IC50 [17]: > 10 µM
- IC50 (Insulin receptor): > 10 µM
- Activity (A2780 [18]): Active
- IC50 [19]: > 10 µM
- IC50 [20]: > 10 µM
- solubility [21]: 163 µM (≈ 81.7 µg/mL)
- IC50 [22]: > 10 µM
- Activity (A2780 [23]): Dose-dependent effect
- IC50 [24]: > 10 µM
- IC50 (MDA-MB-468): 0.041 µM
- Cmax [25]: 760 nM
- IC50 [26]: > 10 µM
- IC50 [27]: > 10 µM
- AUC(0-inf) [28]: 2.38 µM·h
- IC50 (K562): 0.06 µM
- IC50 [29]: > 10 µM
- IC50 [30]: > 10 µM
- IC50 [31]: > 10 µM
- IC50 [32]: > 10 µM
- Activity (A2780 [33]): Active
- IC50 [34]: > 10 µM
- AUC(0-inf) [35]: 5.78 µM·h
- IC50 [36]: 0.053 µM
- IC50 [37]: > 10 µM
- IC50 [38]: > 10 µM
- IC50 [39]: 0.42 µM
- IC50 [40]: > 10 µM
